Screens (PubChem BioAssay)
Hits are enriched below; roughly 1.6% of the tested compounds scored in any of these assays.
S100A4 MyoIIA – S100A4-myosin IIA interaction inhibition; P26447; 360,000 tested, 0.14% active; inhibition, % at 10.7 µM; S100A4/TAMRA-MyoIIA peptide fluorescence polarization; AID 652163;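 active = mean inhibition of at least 70% across replicates, with every replicate also reaching that level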
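assay system = human S100A4 monomer with TAMRA-labelled myosin IIA peptide | also added = labelled myosin peptide probe, 5 nM | incubation = 5 min between mix addition and reading | control set = DMSO and TFP controls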
PvdQ inh – P. aeruginosa PvdQ acylase inhibition; purified PvdQ acylase, fluorescence plate reader; inhibition, % at 10 µM; 340,000 tested, 0.063% active; AID 488965; in the data active = inhibition above about 30%, passing the limit was not always enough;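 also: 0% = vehicle neutral wells and 100% = reference inhibitor wells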
SR-BI HDL uptake – mouse SR-BI HDL lipid transfer inhibition. ldlA[mSR-BI] CHO cells, DiI-HDL uptake fluorescence, 3 h. inhibition, % at 12.5 µM. 320,000 tested, 0.96% active. AID 488896;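 active = mean replicate inhibition of at least 70% and a set share of replicates each scoring 70 or more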;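 also: 0% = median of neutral control wells and 100% = median of positive control wells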
Target sequence (Q61009 whole entry, looked up): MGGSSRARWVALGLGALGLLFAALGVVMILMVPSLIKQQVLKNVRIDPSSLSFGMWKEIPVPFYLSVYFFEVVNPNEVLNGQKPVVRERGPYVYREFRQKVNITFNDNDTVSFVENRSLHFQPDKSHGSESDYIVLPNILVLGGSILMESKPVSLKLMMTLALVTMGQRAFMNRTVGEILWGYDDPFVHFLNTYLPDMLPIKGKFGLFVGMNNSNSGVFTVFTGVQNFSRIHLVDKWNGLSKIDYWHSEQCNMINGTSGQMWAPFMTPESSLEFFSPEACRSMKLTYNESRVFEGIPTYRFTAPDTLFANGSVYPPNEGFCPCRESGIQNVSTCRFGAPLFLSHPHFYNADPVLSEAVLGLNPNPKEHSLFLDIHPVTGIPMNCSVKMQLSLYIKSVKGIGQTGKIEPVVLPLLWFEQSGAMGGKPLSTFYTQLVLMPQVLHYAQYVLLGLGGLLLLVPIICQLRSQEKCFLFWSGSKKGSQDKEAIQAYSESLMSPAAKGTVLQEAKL
dFosB activator – enhances mouse delta FosB homodimer DNA binding. purified delta FosB, TAMRA-CDK5 oligo fluorescence polarization; percent of positive-control signal above neutral wells. activation, % at 25 µM. 340,000 tested, 0.99% active;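 active = mean activation above about 17%, with every replicate also reaching it, limit read from the data, passing the limit was not always enough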
SR-BI DiI-HDL act – enhances SR-BI lipid uptake from DiI-HDL; CHO ldlA[mSR-BI] cells, DiI-HDL uptake fluorescence, 3 h; 100 = double the neutral-control signal; 320,000 tested, 0.096% active; activation, % at 12.5 µM;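 active = mean replicate activation of at least 60% and every replicate at or above 60%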;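 also: 0% = median plate neutral-control signal and 100% = twice that signal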
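Material: SR-BI-overexpressing, LDLR-lacking CHO cells; schedule: compound exposure 3 h, 37 °C; reagent: DiI-labelled HDL at 10 µg/mL final; technique: bottom-read fluorescence, 550/595 nm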
RAD54 inh – inhibitors of human RAD54 branch migration. Q92698. RAD54 Holliday junction branch migration, FAM/BHQ fluorescence. inhibition, % at 10.4 µM. 360,000 tested, 0.14% active. AID 602329;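 active = mean normalized replicate activity at least 40 and at least half of replicates scoring 40 or more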;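 also: 0% = median of neutral control wells and 100% = median of positive control wells; inhibitors cause a drop in the FAM fluorescence signal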
* marks the source's active call; other numbers are inactive results.

COc1ccc(C(=O)Nc2cccc(C(C)=O)c2)cc1OC was read as PvdQ inh -15.2, SR-BI HDL uptake 37.3, dFosB activator -12.6, SR-BI DiI-HDL act -37.3 and RAD54 inh -0.4.
For COc1ccc(NC(=O)/C(C#N)=C/c2c(C)nn(-c3ccc(F)cc3)c2Cl)cc1Cl the results were S100A4 MyoIIA -0.2, PvdQ inh -1.5, SR-BI HDL uptake 71.4*, dFosB activator -10.0, SR-BI DiI-HDL act -71.4 and RAD54 inh -8.7.
For Cn1cnc(CCNC(=O)C[C@H]2CC[C@H]3[C@@H](COC[C@@H](O)CN3C(=O)C3CC3)O2)c1 the results were S100A4 MyoIIA 85.3* and RAD54 inh 5.1.
Screening Cc1cc(C)cc(NC(=O)[C@H](Cc2c[nH]c3ccccc23)NC(=O)[C@@H]2Cc3ccccc3CN2)c1 returned S100A4 MyoIIA -13.6, PvdQ inh 14.8, SR-BI HDL uptake 19.0, dFosB activator -5.0, SR-BI DiI-HDL act -19.0 and RAD54 inh 7.5.
CCOc1cc(/C=N\Nc2ccc([N+](=O)[O-])cc2)ccc1OCC(=O)Nc1ccc(C)c(C)c1 was read as PvdQ inh -12.3, SR-BI HDL uptake 44.2, dFosB activator 6.8, SR-BI DiI-HDL act -44.2 and RAD54 inh -3.0.
For CCOC(=O)C1=C(CN2CCN(c3ccc(F)cc3)CC2)NC(=O)NC1c1cccs1 (stereo unspecified) the results were PvdQ inh -4.9, SR-BI HDL uptake 78.3*, dFosB activator -5.2, SR-BI DiI-HDL act -78.3 and RAD54 inh 0.4.
Screening COc1ccccc1NC(=O)Nc1nnc(CC(=O)Nc2ccccc2C)s1 returned S100A4 MyoIIA -1.1, PvdQ inh -12.9, SR-BI HDL uptake 10.2, dFosB activator 26.5* and SR-BI DiI-HDL act -10.2.
For COc1cccc(N=Nc2ccc3ccccc3c2O)c1 the results were S100A4 MyoIIA 122.4*, PvdQ inh 2.6, SR-BI HDL uptake 71.8*, dFosB activator -54.8, SR-BI DiI-HDL act -71.8 and RAD54 inh 7.0.
O=C(C[C@H]1CC[C@H]2[C@@H](COC[C@H](O)CN2Cc2cccc(-c3ccncc3)c2)O1)N1CCCCC1 was read as S100A4 MyoIIA 29.4 and RAD54 inh 7.9.
COc1ccc(/C=N/NC(=O)c2nnn(-c3nonc3N)c2-c2cccc(OC)c2)cc1 was read as S100A4 MyoIIA 7.5, PvdQ inh -8.9, SR-BI HDL uptake 30.0, dFosB activator -0.7, SR-BI DiI-HDL act -30.0 and RAD54 inh 3.5.
COc1ccc(NC(=O)c2cccc3c2C(=O)c2ccc(-c4ccc(F)cc4OCc4ccccc4)cc2S3(=O)=O)cc1 was read as S100A4 MyoIIA 0.6, PvdQ inh 8.9, SR-BI HDL uptake 62.0, dFosB activator 0.2, SR-BI DiI-HDL act -62.0 and RAD54 inh -4.4.
Cc1noc(C)c1S(=O)(=O)Nc1ccc2c(c1)C(=O)N([C@H](C)CO)C[C@@H](C)[C@@H](CN(C)C(=O)Nc1ccc3c(c1)OCO3)O2 was read as S100A4 MyoIIA -18.8 and RAD54 inh -4.5.
COc1cc(C(=O)Nc2cccc(-n3cnnn3)c2)cc(OC)c1OC was read as S100A4 MyoIIA 3.9, PvdQ inh -21.2, SR-BI HDL uptake 76.8*, dFosB activator -19.9, SR-BI DiI-HDL act -76.8 and RAD54 inh -0.8.
`O=C(Nc1ccccc1Cl)c1ccc2c(=O)n3c(nc2c1)CCC3` gave S100A4 MyoIIA 5.1, PvdQ inh -17.5, SR-BI HDL uptake 15.0, dFosB activator -10.1, SR-BI DiI-HDL act -15.0 and RAD54 inh -1.1.
For CN(C)CCCNC(=O)[C@H]1[C@H](CO)[C@H]2Cn3c(ccc(-c4cccc(F)c4)c3=O)[C@@H]1N2C the results were S100A4 MyoIIA -1.0 and RAD54 inh -4.3.
Screening C[C@@H]1CCCCO[C@H](CN(C)S(=O)(=O)c2cn(C)cn2)[C@H](C)CN([C@@H](C)CO)C(=O)c2cc(NS(=O)(=O)c3ccc(Cl)cc3)ccc2O1 returned S100A4 MyoIIA -1.5 and RAD54 inh 8.9.
Screening O=C(NC1Cc2ccccc2C1)[C@H]1[C@H](CO)[C@H]2Cn3c(cccc3=O)[C@H]2N1C(=O)c1ccccn1 returned S100A4 MyoIIA 0.1 and RAD54 inh 4.2.
`COc1cc(NC2CCCCC2O)c2nc(-c3ccc(Cl)cc3)ccc2c1` (stereo unspecified) gave S100A4 MyoIIA -8.5, PvdQ inh -5.1, SR-BI HDL uptake 80.1*, dFosB activator -8.4, SR-BI DiI-HDL act -80.1 and RAD54 inh -5.2.
